One assay has as its target T1, Adenosine receptor A1 (Homo sapiens, UniProt P30542).
T1 sequence (P30542 whole entry): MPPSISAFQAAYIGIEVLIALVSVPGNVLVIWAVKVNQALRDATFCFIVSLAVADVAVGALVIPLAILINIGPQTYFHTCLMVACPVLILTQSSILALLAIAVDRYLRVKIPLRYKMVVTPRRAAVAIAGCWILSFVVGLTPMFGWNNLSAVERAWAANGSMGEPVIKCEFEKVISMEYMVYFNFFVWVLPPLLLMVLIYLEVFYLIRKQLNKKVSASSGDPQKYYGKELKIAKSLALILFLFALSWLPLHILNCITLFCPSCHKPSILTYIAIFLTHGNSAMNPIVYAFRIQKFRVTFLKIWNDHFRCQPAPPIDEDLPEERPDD
Nature of the assay: Displacement of [3H]DPCPX from human adenosine A1 receptor expressed in CHO cells after 120 mins by scintillation counter. The format is cell-based. The method in brief: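 Membranes from CHO cells expressing human A1 (50 μg protein), in 50 mM Tris-HCl pH 7.4, pretreated with adenosine deaminase 2 IU/mL. [³H]DPCPX 1 nM, 6–8 test concentrations, 120 min at 25 °C. Nonspecific binding with 1 μM DPCPX. GF/B filtration. Ki by Cheng–Prusoff.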
On the technique in general: Displacement assays read how much labelled ligand stays bound in the presence of the test substance.

The target in the next assay is Adenosine receptor A2a (Homo sapiens, UniProt P29274). Nature of the assay: Displacement of [3H]ZM241385 from human adenosine A2A receptor expressed in CHO cells after 60 mins by scintillation counter. The format is cell-based. In short, it runs like this: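 Membranes from CHO cells expressing human A2A (50 μg protein), in 50 mM Tris-HCl, 10 mM MgCl2, pH 7.4, adenosine deaminase pretreated. [³H]ZM241385 2 nM, 6–8 concentrations, 60 min at 4 °C. Nonspecific binding with 1 μM ZM241385. Filtration, scintillation counting. Ki by Cheng–Prusoff. 3–4 experiments in duplicate.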

Assay [1] has as its target T2, Adenosine receptor A3 (Homo sapiens, UniProt P0DMS8).
T2 sequence (P0DMS8 whole entry): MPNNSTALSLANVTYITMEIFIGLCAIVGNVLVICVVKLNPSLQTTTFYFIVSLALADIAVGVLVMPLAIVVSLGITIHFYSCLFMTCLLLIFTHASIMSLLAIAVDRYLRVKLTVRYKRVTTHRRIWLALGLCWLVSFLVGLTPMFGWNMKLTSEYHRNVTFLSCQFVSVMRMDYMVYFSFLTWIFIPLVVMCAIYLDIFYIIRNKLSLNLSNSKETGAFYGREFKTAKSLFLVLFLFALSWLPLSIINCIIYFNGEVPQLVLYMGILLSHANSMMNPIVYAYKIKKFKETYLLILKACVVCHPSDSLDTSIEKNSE
Nature of the assay: Displacement of [3H]MRE-3008-F20 from human adenosine A3 receptor expressed in CHO cells after 120 mins by scintillation counter. The class given is cell-based.

The target in the next assay is T3, Adenosine receptor A2b (Homo sapiens, UniProt P29275).
T3 sequence (P29275 whole entry): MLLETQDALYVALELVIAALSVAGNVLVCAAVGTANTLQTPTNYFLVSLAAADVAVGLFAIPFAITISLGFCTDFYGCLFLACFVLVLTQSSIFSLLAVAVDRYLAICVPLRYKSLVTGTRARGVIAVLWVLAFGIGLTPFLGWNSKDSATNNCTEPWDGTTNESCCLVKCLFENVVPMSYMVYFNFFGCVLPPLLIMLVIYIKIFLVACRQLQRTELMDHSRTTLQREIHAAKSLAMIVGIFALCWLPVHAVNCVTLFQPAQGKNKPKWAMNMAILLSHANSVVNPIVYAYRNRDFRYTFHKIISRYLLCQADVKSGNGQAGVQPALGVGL
In words: Antagonist activity at human adenosine A2B receptor expressed in CHO cells assessed as inhibition of NECA-induced cAMP production. The class given is functional, cell-based. The method in brief: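 Intact CHO cells (1 × 10⁶/assay) expressing human A2B, in buffer pH 7.4 with 2 IU/mL adenosine deaminase and Ro 20-1724. Preincubated 10 min at 37 °C. NECA 100 nM stimulus. Stopped with cold 6% TCA, ether-extracted, cAMP measured by competition protein binding with [³H]cAMP. IC50 from sigmoid nonlinear regression.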
On the technique in general: cAMP levels reflect the balance of adenylyl cyclase and phosphodiesterase activity.

Assay [2] concerns the target T2, Adenosine receptor A3. Nature of the assay: Antagonist activity at human adenosine A3 receptor expressed in CHO cells assessed as forskolin/C1-IB-MECA-induced inhibition of cAMP production. The class given is functional, cell-based. In short, it runs like this: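 Intact CHO cells (1 × 10⁶/assay) expressing human A3, in buffer pH 7.4 with 2 IU/mL adenosine deaminase and Ro 20-1724. Preincubated 10 min at 37 °C. Forskolin 1 μM with Cl-IB-MECA 100 nM. Stopped with cold 6% TCA, cAMP measured by [³H]cAMP competition protein binding. IC50 by sigmoid nonlinear regression.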

Chain of Adenosine receptor A2a (P29274 whole entry): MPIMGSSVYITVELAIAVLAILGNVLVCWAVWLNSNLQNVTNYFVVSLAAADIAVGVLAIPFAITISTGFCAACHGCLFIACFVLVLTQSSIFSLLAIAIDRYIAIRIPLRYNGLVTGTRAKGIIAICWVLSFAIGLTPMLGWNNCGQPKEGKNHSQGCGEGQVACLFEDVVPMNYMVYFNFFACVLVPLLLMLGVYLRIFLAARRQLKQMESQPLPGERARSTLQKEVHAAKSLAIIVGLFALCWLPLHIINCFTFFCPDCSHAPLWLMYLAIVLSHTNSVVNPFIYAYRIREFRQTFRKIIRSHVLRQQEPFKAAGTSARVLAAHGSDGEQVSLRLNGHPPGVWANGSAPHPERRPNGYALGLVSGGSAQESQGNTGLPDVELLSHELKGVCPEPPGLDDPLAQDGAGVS

The Ki is the dissociation constant of the complex between target and ligand, obtained from inhibition or displacement. Low values mean tighter binding, high ones weaker binding. A word on the IC50: it is the concentration that inhibits the measured activity by half. For `Cn1cc2c(nc(NC(=O)NC3CCN(Cc4ccc([N+](=O)[O-])cc4)CC3)n3nc(-c4ccco4)nc23)n1`, the Ki was 371 nM on Adenosine receptor A1, above 5000 nM at Adenosine receptor A2a and 12.4 nM on Adenosine receptor A3 [1]. Also, the IC50 on Adenosine receptor A2b was above 5000 nM; at Adenosine receptor A3 [2], 42 nM.

On to `Cn1cc2c(nc(NC(=O)NC3CCN(C(=O)NC4CCCC4)CC3)n3nc(-c4ccco4)nc23)n1`, for which the Ki was 744 nM on Adenosine receptor A1, above 5000 nM at Adenosine receptor A2a and 9.3 nM on Adenosine receptor A3 [1]. For the same compound, the results for the IC50 at Adenosine receptor A2b and on Adenosine receptor A3 [2] were above 5000 nM and 30 nM, respectively.

As for `CN1CCC(NC(=O)Nc2nc3nn(C)cc3c3nc(-c4ccco4)nn23)CC1`, the Ki on Adenosine receptor A1 is above 5000 nM; at Adenosine receptor A2a it was above 5000 nM; on Adenosine receptor A3 [1], 253 nM. The results for the IC50 at Adenosine receptor A2b and on Adenosine receptor A3 [2] were above 5000 nM and 910 nM, respectively.

For the compound `Cn1cc2c(nc(NC(=O)NC3CCN(C(=O)NCc4ccccc4)CC3)n3nc(-c4ccco4)nc23)n1`, the Ki was 525 nM on Adenosine receptor A1, above 5000 nM on Adenosine receptor A2a and 8.1 nM at Adenosine receptor A3 [1]. In addition, the IC50 was 1110 nM on Adenosine receptor A2b and 29 nM at Adenosine receptor A3 [2].

Regarding `Cc1ccc(CNC(=O)N2CCC(NC(=O)Nc3nc4nn(C)cc4c4nc(-c5ccco5)nn34)CC2)cc1`, the inhibition constant (Ki) on Adenosine receptor A1 is 396 nM; on Adenosine receptor A2a, 2810 nM; at Adenosine receptor A3 [1], 3.9 nM. Besides, the IC50 on Adenosine receptor A2b is 2120 nM; on Adenosine receptor A3 [2], 12 nM.

With `Cn1cc2c(nc(NC(=O)NC3CCN(Cc4ccc(F)cc4)CC3)n3nc(-c4ccco4)nc23)n1`, the Ki on Adenosine receptor A1 is 1050 nM; at Adenosine receptor A2a, above 5000 nM; on Adenosine receptor A3 [1] it was 24 nM. For the same compound, the IC50 on Adenosine receptor A2b was above 5000 nM; on Adenosine receptor A3 [2], 82 nM.

With `Cn1cc2c(nc(NC(=O)NC3CCN(C(=O)Nc4ccncc4)CC3)n3nc(-c4ccco4)nc23)n1`, the Ki is 1300 nM at Adenosine receptor A1, 1860 nM at Adenosine receptor A2a and 21 nM at Adenosine receptor A3 [1]. The concentration for half-maximal inhibition (IC50) was found to be 3240 nM at Adenosine receptor A2b and 82 nM on Adenosine receptor A3 [2].

As for `Cn1cc2c(nc(NC(=O)NC3CCNCC3)n3nc(-c4ccco4)nc23)n1`, the Ki at Adenosine receptor A1 is above 5000 nM; on Adenosine receptor A2a, above 5000 nM; at Adenosine receptor A3 [1], 65 nM. In addition, the IC50 on Adenosine receptor A2b is 2430 nM; on Adenosine receptor A3 [2], 262 nM.

On to `COc1ccc(CNC(=O)N2CCC(NC(=O)Nc3nc4nn(C)cc4c4nc(-c5ccco5)nn34)CC2)cc1`, for which the results for the Ki on Adenosine receptor A1, at Adenosine receptor A2a and on Adenosine receptor A3 [1] were 635 nM, above 5000 nM and 10.4 nM, respectively. In addition, the results for the IC50 at Adenosine receptor A2b and on Adenosine receptor A3 [2] were 3240 nM and 34 nM, respectively.

With `Cn1cc2c(nc(NC(=O)NC3CCN(Cc4ccccc4)CC3)n3nc(-c4ccco4)nc23)n1`, the results for the Ki on Adenosine receptor A1, at Adenosine receptor A2a and on Adenosine receptor A3 [1] were 703 nM, 526 nM and 30 nM, respectively. Also, the figures for the IC50 at Adenosine receptor A2b and at Adenosine receptor A3 [2] were 2060 nM and 121 nM, respectively.

For `C=CCN1CCC(NC(=O)Nc2nc3nn(C)cc3c3nc(-c4ccco4)nn23)CC1`, the Ki on Adenosine receptor A1 turned out to be 3360 nM; on Adenosine receptor A2a it was 1420 nM; at Adenosine receptor A3 [1], 51 nM. In addition, the IC50 on Adenosine receptor A2b is above 5000 nM; on Adenosine receptor A3 [2], 212 nM.

In the case of `Cn1cc2c(nc(NC(=O)NC3CCN(Cc4ccncc4)CC3)n3nc(-c4ccco4)nc23)n1`, the Ki at Adenosine receptor A1 is 1190 nM; at Adenosine receptor A2a it was above 5000 nM; at Adenosine receptor A3 [1] it was 39 nM. The IC50 at Adenosine receptor A2b is above 5000 nM; at Adenosine receptor A3 [2] it was 166 nM.

Regarding `Cn1cc2c(nc(NC(=O)NC3CCN(C(=O)NCc4ccc(F)cc4)CC3)n3nc(-c4ccco4)nc23)n1`, the Ki on Adenosine receptor A1 was 408 nM; at Adenosine receptor A2a, 3260 nM; on Adenosine receptor A3 [1], 4.9 nM. In addition, the IC50 is 1040 nM at Adenosine receptor A2b and 15 nM on Adenosine receptor A3 [2].

`CCNC(=O)N1CCC(NC(=O)Nc2nc3nn(C)cc3c3nc(-c4ccco4)nn23)CC1`: the inhibition constant Ki is 1500 nM on Adenosine receptor A1, above 5000 nM on Adenosine receptor A2a and 30 nM on Adenosine receptor A3 [1]. In addition, the IC50 at Adenosine receptor A2b was above 5000 nM; at Adenosine receptor A3 [2], 116 nM.

Values taken from ChEMBL document CHEMBL2069218, “Water-soluble pyrazolo[4,3-e][1,2,4]triazolo[1,5-c]pyrimidines as human A₃ adenosine receptor antagonists” (J Med Chem, 2012).
